Test results as given in ChEMBL document CHEMBL3865800, “Design, synthesis and biological evaluation of 4-anilinoquinazoline derivatives as new c-myc G-quadruplex ligands” (Eur J Med Chem, 2016).
The source made the active and inactive calls. No cut-off for these calls is given here.

Assays:
[1] = Cytotoxicity against mouse primary mesangial cells assessed as reduction in cell viability after 48 hrs by MTT assay; assay type: toxicity
[2] = Cytotoxicity against human CA46 cells assessed as reduction in cell viability after 48 hrs by MTT assay; assay type: functional, cell-based; conditions: CA46, 48 h
[3] = Cytotoxicity against human Raji cells assessed as reduction in cell viability after 48 hrs by MTT assay; assay type: functional, cell-based
[4] = Cytotoxicity against human A549 cells assessed as reduction in cell viability after 48 hrs by MTT assay; assay type: functional, cell-based; conditions: A549, 48 h
[5] = Cytotoxicity against human HeLa cells assessed as reduction in cell viability after 48 hrs by MTT assay; assay type: functional, cell-based
[6] = Binding affinity to 5'-Pu22-3' c-myc G-quadruplex DNA (unknown origin) assessed as maintainance of parallel c-myc G-quadruplex conformation at 2 equiv after 6 hrs in presence of KCl by CD-spectroscopic analysis
Method in brief: (§1)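 Pu22 at 3 μM final in 10 mM Tris-HCl buffer with ligand at 2 equiv, with 100 mM KCl or without KCl; heated 95 °C 5 min, slowly cooled, held ≥6 h; CD spectra 230–330 nm, 1 mm quartz cell, 1 nm bandwidth and step, 0.5 s/point, average of two scans.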

[7] = Selectivity ratio of Kd for double stranded DNA (unknown origin) to Kd for biotinylated 5'-Pu22-3'-labelled c-myc G-quadruplex DNA
[8] = Binding affinity to biotinylated double stranded DNA (unknown origin) after 240 secs by SPR assay
Method in brief: (§2)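 SPR: biotinylated Pu22 and biotinylated duplex folded in 50 mM Tris-HCl pH 7.4, 150 mM KCl, 0.005% Tween20, captured (~1000 RU) on separate flow cells with a blank reference; ligand 0.0625–10 μM in running buffer, 240 s association then 240 s dissociation at 25 °C; equilibrium KD derived.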

[9] = Binding affinity to biotinylated 5'-Pu22-3'-labelled c-myc G-quadruplex DNA (unknown origin) after 240 secs by SPR assay; method in brief: as §2
[10] = Binding affinity to 5'-FPu22T-3'-labelled c-myc G-quadruplex DNA (unknown origin) assessed as change in melting temperature at 2 uM in presence ds26 DNA of by FRET assay
Method in brief: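 FRET melting of 0.4 μM labelled FPu22T with ligand 2.0 μM, alone or with 10-fold (4 μM), 50-fold (20 μM) or 100-fold (40 μM) excess unlabelled duplex ds26 as competitor; Tris-HCl 10 mM pH 7.4 with 10 or 60 mM KCl; ex 470/em 530 nm read every 1 °C from 37–99 °C, 30 s hold; ΔTm = Tm(DNA+ligand) − Tm(DNA).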

[11] = Binding affinity to F10T duplex DNA (unknown origin) assessed as change in melting temperature by FRET assay
Method in brief: (§3)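 Fluorescence melting on real-time PCR instrument; 0.4 μM labelled oligonucleotide (FPu22T or duplex-forming F10T), ligand 2.0 μM, in 10 mM Tris-HCl pH 7.4 with 10 or 60 mM KCl; ex 470/em 530 nm at 1 °C steps over 37–99 °C, 30 s equilibration each; ΔTm = Tm(DNA+ligand) − Tm(DNA).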

[12] = Binding affinity to 5'-FPu22T-3'-labelled c-myc G-quadruplex DNA (unknown origin) assessed as change in melting temperature by FRET assay; method in brief: as §3
HeLa [13] = assay: Binding affinity to c-myc G-quadruplex DNA in human HeLa cells assessed as inhibition of c-myc transcription after 3 hrs by RT-PCR analysis; assay type: cell-based
Method in brief: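 HeLa (2×10^5/well) treated 3 h with 1.25–10 μM or DMSO; total RNA oligo-dT primed, M-MLV reverse transcribed (70 °C 10 min; 42 °C 1 h; 70 °C 15 min); c-myc and β-actin (internal control) amplified by real-time PCR, products run on 1.5% agarose.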

HeLa [14] = assay: Binding affinity to c-myc G-quadruplex DNA in human HeLa cells assessed as reduction in c-myc gene expression at 1.25 to 10 uM after 6 hrs by Western blot analysis; assay type: cell-based
Method in brief: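 HeLa treated 6 h at 0–10 μM; lysates BCA-quantified, 20 μg protein on 12% SDS–PAGE, transferred to nitrocellulose, blocked in 5% BSA/TBS-Tween; probed with anti-c-myc and anti-GAPDH (loading control), HRP secondary, chemiluminescent detection.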

HeLa [15] = assay: Cytotoxicity against human HeLa cells assessed as cell growth inhibition at 1.25 to 10 uM after 80 hrs by RTCA assay; assay type: functional, cell-based
Mus musculus = organism: Mus musculus; assay: Cytotoxicity against mouse primary mesangial cells assessed as cell growth inhibition at 1.25 to 10 uM after 80 hrs by RTCA assay; assay type: toxicity, cell-based
[16] = Cell cycle arrest in human HeLa cells assessed as accumulation at G0/G1 phase after 12 hrs by propidium iodide based FACS analysis (reference value: 30.8 %); assay type: functional
[17] = Cell cycle arrest in human HeLa cells assessed as accumulation at S phase after 12 hrs by propidium iodide based FACS analysis (reference value: 23.1 %); assay type: functional
[18] = Cell cycle arrest in human HeLa cells assessed as accumulation at G2/M phase after 12 hrs by propidium iodide based FACS analysis (reference value: 46.1 %); assay type: functional
[19] = Cell cycle arrest in human HeLa cells assessed as accumulation at G0/G1 phase after 24 hrs by propidium iodide based FACS analysis (reference value: 30.8 %); assay type: functional
[20] = Cell cycle arrest in human HeLa cells assessed as accumulation at S phase after 24 hrs by propidium iodide based FACS analysis (reference value: 23.1 %); assay type: functional
[21] = Cell cycle arrest in human HeLa cells assessed as accumulation at G2/M phase after 24 hrs by propidium iodide based FACS analysis (reference value: 46.1 %); assay type: functional
[22] = Cell cycle arrest in human HeLa cells assessed as accumulation at G0/G1 phase after 48 hrs by propidium iodide based FACS analysis (reference value: 30.8 %); assay type: functional
[23] = Cell cycle arrest in human HeLa cells assessed as accumulation at S phase after 48 hrs by propidium iodide based FACS analysis (reference value: 23.1 %); assay type: functional
[24] = Cell cycle arrest in human HeLa cells assessed as accumulation at G2/M phase after 48 hrs by propidium iodide based FACS analysis (reference value: 46.1 %); assay type: functional
[25] = Cell cycle arrest in human HeLa cells assessed as accumulation at G0/G1 phase at 1.25 uM after 48 hrs by propidium iodide based FACS analysis (reference value: 35.9 %); assay type: functional
[26] = Cell cycle arrest in human HeLa cells assessed as accumulation at S phase at 1.25 uM after 48 hrs by propidium iodide based FACS analysis (reference value: 28.6 %); assay type: functional
[27] = Cell cycle arrest in human HeLa cells assessed as accumulation at G2/M phase at 1.25 uM after 48 hrs by propidium iodide based FACS analysis (reference value: 33.7 %); assay type: functional
[28] = Cell cycle arrest in human HeLa cells assessed as accumulation at G0/G1 phase at 2.5 uM after 48 hrs by propidium iodide based FACS analysis (reference value: 35.9 %); assay type: functional
[29] = Cell cycle arrest in human HeLa cells assessed as accumulation at S phase at 2.5 uM after 48 hrs by propidium iodide based FACS analysis (reference value: 28.6 %); assay type: functional
[30] = Cell cycle arrest in human HeLa cells assessed as accumulation at G2/M phase at 2.5 uM after 48 hrs by propidium iodide based FACS analysis (reference value: 33.7 %); assay type: functional
[31] = Cell cycle arrest in human HeLa cells assessed as accumulation at G0/G1 phase at 5 uM after 48 hrs by propidium iodide based FACS analysis (reference value: 35.9 %); assay type: functional
[32] = Cell cycle arrest in human HeLa cells assessed as accumulation at S phase at 5 uM after 48 hrs by propidium iodide based FACS analysis (reference value: 28.6 %); assay type: functional
[33] = Cell cycle arrest in human HeLa cells assessed as accumulation at G2/M phase at 5 uM after 48 hrs by propidium iodide based FACS analysis (reference value: 33.7 %); assay type: functional
[34] = Binding affinity to 5'-Pu22-3' c-myc G-quadruplex DNA (unknown origin) assessed as induction of parallel c-myc G-quadruplex conformation at 2 equiv after 6 hrs in absence of KCl by CD-spectroscopic analysis; method in brief: as §1
[35] = Drug uptake in human HeLa cells at 10 uM after 48 hrs

CCN(CC)CCC(=O)Nc1ccc(Nc2nc(-c3ccccc3NC(=O)CCN(CC)CC)nc3ccccc23)cc1
IC50 at 48 h [1]: 13.1 µM
IC50 [2]: 6.5 µM
IC50 [3]: 3.1 µM
IC50 [4]: 5.9 µM
IC50 [5]: 4.4 µM
Activity [6]: Active
Selectivity ratio [7]: > 47.6
Kd [8]: > 10 µM
Kd [9]: 0.21 µM
Activity [10]: Active
ΔTm [11]: 0.8 °C
ΔTm [12]: 19.6 °C
inhibition (HeLa [13]): Dose-dependent effect
inhibition (HeLa [14]): Active
growth inhibition (GI) (HeLa [15]): Active
Activity (Mus musculus): Non-Toxic
Activity [16]: 41.8%
Activity [17]: 19.4%
Activity [18]: 38.8%
Activity [19]: 43.5%
Activity [20]: 18.4%
Activity [21]: 38.1%
Activity [22]: 61.1%
Activity [23]: 16.8%
Activity [24]: 22.1%
Activity [25]: 48.4%
Activity [26]: 26.4%
Activity [27]: 22.2%
Activity [28]: 48.9%
Activity [29]: 30.2%
Activity [30]: 18.4%
Activity [31]: 54.8%
Activity [32]: 29%
Activity [33]: 12.7%
Activity [34]: Active
Drug uptake [35]: Active
